Our source for the IC50, inhibition and clearance values is ChEMBL document CHEMBL5661979, “Pharmacological inhibition of BMK1 suppresses tumor growth through promyelocytic leukemia protein” (Cancer Cell, 2010).

Series [1] concerns the target Phosphorylase b kinase gamma catalytic chain, liver/testis isoform (Homo sapiens, UniProt P15735). Kind of series: Inhibition of PHKg2 in human HeLa cells lysate pre incubated for 15 mins followed by ADP acyl phosphate probe addition and measured after 10 mins by LC-MS/MS analysis. It is filed as subcellular.
Series [2] deals with DNA-dependent protein kinase catalytic subunit (Homo sapiens, UniProt P78527). Kind of series: Inhibition of PRKDC in human HeLa cells lysate at 50 uM pre incubated for 15 mins followed by ATP acyl phosphate probe addition and measured after 10 mins by LC-MS/MS analysis relative to control. Conditions: time 25.0 min. It is filed as subcellular.
Series [3] has as its target T1, Serine/threonine-protein kinase Nek9 (Homo sapiens) (UniProt Q8TD19).
T1 sequence (whole entry): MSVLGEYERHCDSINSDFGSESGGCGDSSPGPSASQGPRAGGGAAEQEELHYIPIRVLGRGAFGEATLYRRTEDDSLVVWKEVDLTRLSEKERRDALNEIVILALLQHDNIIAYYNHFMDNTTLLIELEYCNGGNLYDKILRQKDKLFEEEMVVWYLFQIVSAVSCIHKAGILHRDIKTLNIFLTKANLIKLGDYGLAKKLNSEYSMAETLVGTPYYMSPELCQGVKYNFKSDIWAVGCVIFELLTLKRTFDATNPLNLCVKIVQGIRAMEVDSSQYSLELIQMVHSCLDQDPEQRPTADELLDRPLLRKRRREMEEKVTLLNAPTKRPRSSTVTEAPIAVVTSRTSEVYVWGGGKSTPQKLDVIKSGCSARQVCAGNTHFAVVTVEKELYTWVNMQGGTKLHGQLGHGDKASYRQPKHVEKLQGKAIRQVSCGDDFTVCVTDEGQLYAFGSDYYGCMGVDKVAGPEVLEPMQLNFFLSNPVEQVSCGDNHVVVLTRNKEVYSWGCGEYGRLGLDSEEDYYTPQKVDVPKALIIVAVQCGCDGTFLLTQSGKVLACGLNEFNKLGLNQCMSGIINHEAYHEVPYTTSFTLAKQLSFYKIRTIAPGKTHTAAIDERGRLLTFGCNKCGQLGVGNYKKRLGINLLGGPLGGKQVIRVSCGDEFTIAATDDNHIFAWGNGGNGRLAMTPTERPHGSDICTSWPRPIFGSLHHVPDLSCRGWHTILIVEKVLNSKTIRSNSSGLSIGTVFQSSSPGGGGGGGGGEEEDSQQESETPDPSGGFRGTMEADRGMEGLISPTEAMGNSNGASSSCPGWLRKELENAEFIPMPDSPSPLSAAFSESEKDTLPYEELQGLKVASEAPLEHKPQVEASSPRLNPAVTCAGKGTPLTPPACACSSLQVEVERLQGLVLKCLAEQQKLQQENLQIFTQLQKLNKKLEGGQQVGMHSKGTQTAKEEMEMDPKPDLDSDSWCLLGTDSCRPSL
As to the kind of experiment: Inhibition of NEK9 in human HeLa cells lysate at 50 uM pre incubated for 15 mins followed by ADP acyl phosphate probe addition and measured after 10 mins by LC-MS/MS analysis relative to control. Format: subcellular. The note with it: time 25.0 min.

The target of another series is RPS6KA1/RPS6KA2/RPS6KA3 (Homo sapiens, UniProt P51812+Q15349+Q15418). Kind of series: Inhibition of RSK1/2/3 in human HeLa cells lysate pre incubated for 15 mins followed by ATP acyl phosphate probe addition and measured after 10 mins by LC-MS/MS analysis. It is filed as subcellular.
The target in series [4] is T2, Dual specificity mitogen-activated protein kinase kinase 4 (Homo sapiens) (UniProt P45985).
T2 sequence (whole entry): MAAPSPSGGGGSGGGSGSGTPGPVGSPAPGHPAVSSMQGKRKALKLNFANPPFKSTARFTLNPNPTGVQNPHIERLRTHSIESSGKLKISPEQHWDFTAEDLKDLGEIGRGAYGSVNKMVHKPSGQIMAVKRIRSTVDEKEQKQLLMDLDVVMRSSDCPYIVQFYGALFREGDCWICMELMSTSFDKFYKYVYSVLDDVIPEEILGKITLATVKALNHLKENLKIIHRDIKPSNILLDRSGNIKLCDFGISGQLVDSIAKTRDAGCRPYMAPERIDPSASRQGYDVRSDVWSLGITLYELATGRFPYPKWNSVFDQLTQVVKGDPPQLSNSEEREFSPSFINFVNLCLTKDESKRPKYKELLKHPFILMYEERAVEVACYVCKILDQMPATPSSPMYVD
As to the kind of experiment: Inhibition of MAP2K4 in human HeLa cells lysate at 10 uM pre incubated for 15 mins followed by ATP acyl phosphate probe addition and measured after 10 mins by LC-MS/MS analysis relative to control. It is filed as subcellular. Conditions: time 25.0 min.

Series [5] addresses Serine/threonine-protein kinase TAO2 (Homo sapiens, UniProt Q9UL54). As to the kind of experiment: Inhibition of TAO2 in human HeLa cells lysate pre incubated for 15 mins followed by ATP acyl phosphate probe addition and measured after 10 mins by LC-MS/MS analysis. It is filed as subcellular.
For series [6], the target named is Cyclin-dependent kinase 2 (Homo sapiens, UniProt P24941). As to the kind of experiment: Inhibition of CDK2 K1 site in human HeLa cells lysate at 2 uM pre incubated for 15 mins followed by ATP acyl phosphate probe addition and measured after 10 mins by LC-MS/MS analysis relative to control. Format: subcellular. The note with it: time 25.0 min. A digest of the protocol: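 KiNativ profiling in HeLa lysate (5 mg/mL total protein). Lysate incubated 15 min with inhibitor at 50, 10, 2, 0.8 or 0 μM. ATP or ADP acylphosphate probe then added (5 μM final) and reacted 10 min. Reaction stopped with urea and analysed by targeted MS, using up to four fragment ions per kinase peptide-probe conjugate. % inhibition taken against untreated lysate. Run in duplicate.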

Series [7] has as its target Tyrosine-protein kinase JAK1 (Homo sapiens, UniProt P23458). Kind of series: Inhibition of JAK1 domain 2 in human HeLa cells lysate at 2 uM pre incubated for 15 mins followed by ATP acyl phosphate probe addition and measured after 10 mins by LC-MS/MS analysis relative to control. Conditions: time 25.0 min. It is filed as subcellular.
The target in series [8] is Serine/threonine-protein kinase Sgk1 (Homo sapiens, UniProt O00141). As to the kind of experiment: Inhibition of SGK1 in human HeLa cells lysate pre incubated for 15 mins followed by ADP acyl phosphate probe addition and measured after 10 mins by LC-MS/MS analysis. It is filed as subcellular.
Series [9] deals with Mitogen-activated protein kinase kinase kinase 2 (Homo sapiens) (UniProt Q9Y2U5). As to the kind of experiment: Inhibition of MAP3K2 in human HeLa cells lysate at 10 uM pre incubated for 15 mins followed by ADP acyl phosphate probe addition and measured after 10 mins by LC-MS/MS analysis relative to control. The note with it: time 25.0 min. Format: subcellular.
The target in series [10] is Ribosomal protein S6 kinase alpha-5 (Homo sapiens, UniProt O75582). Kind of series: Inhibition of MSK1 domain 1 in human HeLa cells lysate at 2 uM pre incubated for 15 mins followed by ADP acyl phosphate probe addition and measured after 10 mins by LC-MS/MS analysis relative to control. Format: subcellular. The note with it: time 25.0 min.
Series [11] can be described thus: Clearance in Sprague-Dawley rat at 1 mg/kg, iv measured up to 8 hrs by LC-MS/MS analysis. It is filed as ADME, organism-based. The note with it: in vivo. A digest of the protocol:
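Sprague-Dawley rats given one intravenous dose or one oral dose of 2 mg/kg. Plasma drug concentrations were followed over time, with samples taken out to 8 hr after dosing. PK parameters (clearance, volume of distribution, half-life, oral bioavailability, Cmax) were calculated from these concentration–time data.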

Sequence of Mitogen-activated protein kinase kinase kinase 2 (Homo sapiens) (Q9Y2U5 whole entry, the tested form may be a part): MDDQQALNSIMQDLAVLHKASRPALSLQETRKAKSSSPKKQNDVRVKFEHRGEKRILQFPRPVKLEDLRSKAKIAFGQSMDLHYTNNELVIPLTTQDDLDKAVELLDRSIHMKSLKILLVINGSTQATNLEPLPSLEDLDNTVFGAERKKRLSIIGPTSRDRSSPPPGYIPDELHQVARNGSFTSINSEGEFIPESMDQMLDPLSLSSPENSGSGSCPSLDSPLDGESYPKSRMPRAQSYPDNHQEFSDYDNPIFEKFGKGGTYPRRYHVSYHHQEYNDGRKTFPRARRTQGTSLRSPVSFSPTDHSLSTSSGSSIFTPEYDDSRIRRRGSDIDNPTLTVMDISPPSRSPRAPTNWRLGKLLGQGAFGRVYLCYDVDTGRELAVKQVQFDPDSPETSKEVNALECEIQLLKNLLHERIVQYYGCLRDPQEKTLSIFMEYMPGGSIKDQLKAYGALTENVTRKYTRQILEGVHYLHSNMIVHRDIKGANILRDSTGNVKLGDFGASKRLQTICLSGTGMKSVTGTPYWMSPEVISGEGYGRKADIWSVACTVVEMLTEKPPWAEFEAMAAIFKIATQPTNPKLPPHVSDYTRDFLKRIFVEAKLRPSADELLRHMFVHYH
Sequence of Ribosomal protein S6 kinase alpha-5 (O75582 whole entry, looked up, the tested form may be a part): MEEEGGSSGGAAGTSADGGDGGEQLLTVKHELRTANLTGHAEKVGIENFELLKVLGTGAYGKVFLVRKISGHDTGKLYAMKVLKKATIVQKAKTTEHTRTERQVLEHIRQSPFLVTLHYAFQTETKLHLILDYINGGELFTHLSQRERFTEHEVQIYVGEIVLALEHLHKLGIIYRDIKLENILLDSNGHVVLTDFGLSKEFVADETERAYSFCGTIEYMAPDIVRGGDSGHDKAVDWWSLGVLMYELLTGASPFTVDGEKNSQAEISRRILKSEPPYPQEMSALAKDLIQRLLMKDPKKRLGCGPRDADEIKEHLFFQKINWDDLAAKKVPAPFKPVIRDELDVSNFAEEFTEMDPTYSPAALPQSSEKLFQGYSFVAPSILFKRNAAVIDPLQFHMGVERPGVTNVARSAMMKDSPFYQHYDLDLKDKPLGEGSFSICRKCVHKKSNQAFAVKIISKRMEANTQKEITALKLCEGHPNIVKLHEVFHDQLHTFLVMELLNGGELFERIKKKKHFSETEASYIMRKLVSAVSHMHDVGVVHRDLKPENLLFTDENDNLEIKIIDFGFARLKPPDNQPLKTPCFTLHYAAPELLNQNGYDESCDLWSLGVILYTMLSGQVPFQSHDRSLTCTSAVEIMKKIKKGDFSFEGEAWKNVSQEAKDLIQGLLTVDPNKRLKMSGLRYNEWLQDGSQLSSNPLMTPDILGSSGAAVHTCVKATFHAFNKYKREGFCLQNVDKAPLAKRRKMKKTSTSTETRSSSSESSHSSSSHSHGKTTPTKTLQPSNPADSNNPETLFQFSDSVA
Sequence of Phosphorylase b kinase gamma catalytic chain, liver/testis isoform (P15735 whole entry, canonical isoform): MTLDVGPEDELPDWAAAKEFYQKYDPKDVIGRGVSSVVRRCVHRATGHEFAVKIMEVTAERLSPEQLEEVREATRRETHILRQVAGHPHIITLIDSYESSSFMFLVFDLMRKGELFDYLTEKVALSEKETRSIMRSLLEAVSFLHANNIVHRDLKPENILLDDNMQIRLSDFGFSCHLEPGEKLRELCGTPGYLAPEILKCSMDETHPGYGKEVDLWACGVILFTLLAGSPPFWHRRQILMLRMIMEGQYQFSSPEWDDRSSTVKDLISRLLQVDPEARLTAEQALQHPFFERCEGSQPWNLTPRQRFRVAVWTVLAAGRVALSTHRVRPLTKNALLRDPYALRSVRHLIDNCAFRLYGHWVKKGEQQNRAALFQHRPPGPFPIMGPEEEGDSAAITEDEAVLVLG
Sequence of Serine/threonine-protein kinase Sgk1 (O00141 whole entry): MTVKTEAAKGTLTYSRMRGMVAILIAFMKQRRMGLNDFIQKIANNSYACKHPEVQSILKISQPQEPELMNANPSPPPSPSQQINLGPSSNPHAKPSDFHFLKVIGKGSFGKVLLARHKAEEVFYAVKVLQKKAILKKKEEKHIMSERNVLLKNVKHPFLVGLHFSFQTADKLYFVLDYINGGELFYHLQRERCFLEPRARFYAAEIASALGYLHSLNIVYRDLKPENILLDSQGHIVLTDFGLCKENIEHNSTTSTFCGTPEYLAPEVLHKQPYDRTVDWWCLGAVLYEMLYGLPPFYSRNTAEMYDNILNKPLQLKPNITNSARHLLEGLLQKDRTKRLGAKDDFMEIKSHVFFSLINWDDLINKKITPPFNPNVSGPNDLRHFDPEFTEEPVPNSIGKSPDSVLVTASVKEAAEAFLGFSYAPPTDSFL
Sequence of Serine/threonine-protein kinase TAO2 (Q9UL54 whole entry): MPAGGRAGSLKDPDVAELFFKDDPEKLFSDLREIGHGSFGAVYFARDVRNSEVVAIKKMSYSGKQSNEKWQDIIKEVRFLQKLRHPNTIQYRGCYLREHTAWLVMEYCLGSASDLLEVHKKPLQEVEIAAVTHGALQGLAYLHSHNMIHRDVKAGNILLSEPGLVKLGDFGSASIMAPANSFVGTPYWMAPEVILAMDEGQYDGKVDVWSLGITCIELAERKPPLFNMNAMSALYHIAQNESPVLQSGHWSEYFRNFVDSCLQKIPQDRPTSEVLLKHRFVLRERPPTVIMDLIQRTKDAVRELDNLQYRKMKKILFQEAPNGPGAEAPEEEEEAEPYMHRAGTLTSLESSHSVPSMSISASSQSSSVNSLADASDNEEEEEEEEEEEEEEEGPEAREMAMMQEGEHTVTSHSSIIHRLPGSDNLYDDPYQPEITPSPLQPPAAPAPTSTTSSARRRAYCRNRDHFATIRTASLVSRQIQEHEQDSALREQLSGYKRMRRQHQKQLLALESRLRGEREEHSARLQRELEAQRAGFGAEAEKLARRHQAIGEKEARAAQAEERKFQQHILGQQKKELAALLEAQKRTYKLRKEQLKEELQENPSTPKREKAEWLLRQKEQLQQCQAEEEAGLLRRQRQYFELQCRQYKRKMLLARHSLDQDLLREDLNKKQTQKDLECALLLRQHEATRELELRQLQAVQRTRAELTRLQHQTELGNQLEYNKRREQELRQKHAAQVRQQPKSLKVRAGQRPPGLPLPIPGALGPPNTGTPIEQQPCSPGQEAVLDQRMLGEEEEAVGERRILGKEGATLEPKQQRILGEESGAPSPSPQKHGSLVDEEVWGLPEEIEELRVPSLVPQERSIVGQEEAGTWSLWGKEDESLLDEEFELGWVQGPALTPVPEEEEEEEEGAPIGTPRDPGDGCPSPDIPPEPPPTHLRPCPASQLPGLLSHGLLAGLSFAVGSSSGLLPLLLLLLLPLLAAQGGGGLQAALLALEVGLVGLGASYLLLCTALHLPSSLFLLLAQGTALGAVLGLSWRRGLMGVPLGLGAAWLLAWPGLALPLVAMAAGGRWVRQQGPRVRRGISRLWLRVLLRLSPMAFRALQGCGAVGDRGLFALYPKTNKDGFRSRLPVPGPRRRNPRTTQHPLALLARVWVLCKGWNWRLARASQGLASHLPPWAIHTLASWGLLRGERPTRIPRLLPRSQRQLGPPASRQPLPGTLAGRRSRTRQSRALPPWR
Sequence of Tyrosine-protein kinase JAK1 (P23458 whole entry, the tested form may be a part): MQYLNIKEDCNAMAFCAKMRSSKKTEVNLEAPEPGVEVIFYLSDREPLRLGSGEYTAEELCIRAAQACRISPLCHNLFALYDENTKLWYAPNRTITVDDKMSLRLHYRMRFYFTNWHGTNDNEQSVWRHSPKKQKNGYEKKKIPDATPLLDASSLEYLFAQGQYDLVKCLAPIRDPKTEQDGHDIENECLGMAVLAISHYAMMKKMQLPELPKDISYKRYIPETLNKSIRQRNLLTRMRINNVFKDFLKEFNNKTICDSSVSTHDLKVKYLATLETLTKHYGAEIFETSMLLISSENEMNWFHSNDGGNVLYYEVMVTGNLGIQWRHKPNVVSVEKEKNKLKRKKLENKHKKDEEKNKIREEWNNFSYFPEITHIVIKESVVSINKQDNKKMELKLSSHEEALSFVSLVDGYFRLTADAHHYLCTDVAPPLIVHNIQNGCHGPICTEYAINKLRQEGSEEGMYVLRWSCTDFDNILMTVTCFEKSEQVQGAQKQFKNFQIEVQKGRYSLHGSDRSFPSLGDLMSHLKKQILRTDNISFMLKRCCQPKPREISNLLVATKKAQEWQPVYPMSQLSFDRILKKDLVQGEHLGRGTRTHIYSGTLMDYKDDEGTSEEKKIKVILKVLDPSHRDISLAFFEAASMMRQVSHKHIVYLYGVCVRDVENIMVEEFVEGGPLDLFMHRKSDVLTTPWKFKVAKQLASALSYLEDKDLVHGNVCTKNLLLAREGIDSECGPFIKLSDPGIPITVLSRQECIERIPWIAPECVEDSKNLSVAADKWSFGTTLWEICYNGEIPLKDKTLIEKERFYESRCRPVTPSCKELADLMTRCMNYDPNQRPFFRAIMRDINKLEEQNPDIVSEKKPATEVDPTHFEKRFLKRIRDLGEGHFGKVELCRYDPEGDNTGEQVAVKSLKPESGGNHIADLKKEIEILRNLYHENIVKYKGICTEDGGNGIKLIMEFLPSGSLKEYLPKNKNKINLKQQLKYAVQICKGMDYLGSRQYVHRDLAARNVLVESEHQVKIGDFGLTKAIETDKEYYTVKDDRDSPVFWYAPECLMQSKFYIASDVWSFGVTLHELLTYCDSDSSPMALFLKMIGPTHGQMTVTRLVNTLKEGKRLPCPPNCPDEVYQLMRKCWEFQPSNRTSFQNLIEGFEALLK

`CCOc1cc(N2CCC(O)CC2)ccc1Nc1ncc2c(n1)N(C)c1ccccc1C(=O)N2C`: the IC50 (in [1]; against RPS6KA1/RPS6KA2/RPS6KA3; in series [5]; in series [8]) was greater than 50 µM each time. Besides, the inhibition is -3.7% in series [2]; 4.5% in [3]; 3.9% in series [4]; -2.9% in series [6]; 9.7% in [7]; 36.2% in series [9]. Besides, the inhibition in series [10] worked out at 21.5%. Besides, the clearance in series [11] turned out to be 26 mL/min/kg.

Broadly, the IC50 is the concentration at which inhibition is half-maximal. The term inhibition denotes the drop in the measured response relative to a control, in per cent. In general, clearance refers to a measure of how efficiently the substance is removed, as volume per time. Higher therefore signals efficient removal.
